Key:
Cathepsin K = target: T1, Cathepsin K (Homo sapiens, UniProt P43235); experiment: Inhibition of recombinant human cathepsin K in fluorescence assay
T1 sequence (P43235 whole entry): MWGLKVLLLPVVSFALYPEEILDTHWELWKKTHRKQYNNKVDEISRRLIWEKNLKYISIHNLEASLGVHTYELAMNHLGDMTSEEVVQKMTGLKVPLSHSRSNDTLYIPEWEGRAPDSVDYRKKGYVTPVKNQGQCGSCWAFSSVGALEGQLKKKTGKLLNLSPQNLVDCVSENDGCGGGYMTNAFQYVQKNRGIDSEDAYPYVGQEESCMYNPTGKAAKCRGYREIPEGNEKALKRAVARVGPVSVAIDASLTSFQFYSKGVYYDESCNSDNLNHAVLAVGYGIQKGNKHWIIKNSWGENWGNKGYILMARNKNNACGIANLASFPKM
In short: (§1)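 Each recombinant human enzyme (cathepsin K, L or S) was assayed separately. IC50 values are the mean of two independent experiments, each performed in duplicate.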

Cathepsin S = Cathepsin S (Homo sapiens, UniProt P25774); experiment: Inhibition of recombinant human cathepsin S in a fluorescence assay; in short: as §1
Sequence of Cathepsin S (P25774 whole entry): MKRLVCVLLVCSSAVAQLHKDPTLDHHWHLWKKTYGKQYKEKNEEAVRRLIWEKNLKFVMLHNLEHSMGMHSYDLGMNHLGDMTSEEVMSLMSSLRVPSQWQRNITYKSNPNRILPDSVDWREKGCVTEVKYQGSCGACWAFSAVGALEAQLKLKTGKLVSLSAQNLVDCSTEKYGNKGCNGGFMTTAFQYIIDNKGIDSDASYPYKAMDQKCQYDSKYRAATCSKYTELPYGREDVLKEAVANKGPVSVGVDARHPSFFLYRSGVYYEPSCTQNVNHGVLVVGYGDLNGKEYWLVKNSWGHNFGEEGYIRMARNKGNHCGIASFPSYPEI

Procathepsin L = Procathepsin L (Homo sapiens, UniProt P07711); experiment: Inhibition of recombinant human cathepsin L in a fluorescence assay.; in short: as §1
Sequence of Procathepsin L (P07711 whole entry): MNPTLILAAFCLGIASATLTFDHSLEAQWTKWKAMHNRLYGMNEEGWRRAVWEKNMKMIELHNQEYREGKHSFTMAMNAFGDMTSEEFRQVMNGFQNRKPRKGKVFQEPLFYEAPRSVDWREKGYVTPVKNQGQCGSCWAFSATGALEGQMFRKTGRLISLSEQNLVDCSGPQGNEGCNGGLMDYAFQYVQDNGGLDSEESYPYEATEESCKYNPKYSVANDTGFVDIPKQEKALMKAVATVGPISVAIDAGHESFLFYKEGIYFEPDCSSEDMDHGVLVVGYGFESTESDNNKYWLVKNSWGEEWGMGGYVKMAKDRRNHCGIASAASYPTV

[1] = target: Cathepsin K (Oryctolagus cuniculus); experiment: Eq. constant (Ki) for inhibition of Cathepsin K was determined by progress curves, following hydrolysis of Z-Phe-Arg- Amc in the absence and presence of compound

## CCCc1ccc(C(=O)N[C@@H](CC(C)C)C(=O)NCCNc2ccc(OC)cc2)cc1
Cathepsin K
  IC50: < 3 nM
Cathepsin S
  IC50: 1200 nM
Procathepsin L
  IC50: < 30 nM

## COc1ccc(NCCNC(=O)[C@H](CC(C)C)NC(=O)c2ncn(-c3cccc(Cl)c3Cl)n2)cc1
Cathepsin K
  IC50: 9 nM
Cathepsin S
  IC50: 190 nM
Procathepsin L
  IC50: > 10000 nM
[1]
  Ki: 11 nM

## COc1ccc(NCCNC(=O)[C@H](CC(C)C)NC(=O)c2ncn(-c3ccccc3Cl)n2)cc1
Cathepsin K
  IC50: 6 nM
Cathepsin S
  IC50: 1900 nM
Procathepsin L
  IC50: 2300 nM

## COc1ccc(NCCNC(=O)[C@H](CC(C)C)NC(=O)c2ccc(C(C)C)cn2)cc1
Cathepsin K
  IC50: < 3 nM
Cathepsin S
  IC50: 7200 nM
Procathepsin L
  IC50: 1500 nM

## COc1ccc(NCCNC(=O)[C@H](CC(C)C)NC(=O)c2ccc(C(C)C)cc2)cc1
Cathepsin K
  IC50: < 3 nM
Cathepsin S
  IC50: 5700 nM
Procathepsin L
  IC50: 50 nM

## COc1ccc(NCCNC(=O)[C@H](CC(C)C)NC(=O)c2ccc(OCc3ccccc3)cc2)cc1
Cathepsin K
  IC50: 6 nM
Cathepsin S
  IC50: 9500 nM
Procathepsin L
  IC50: > 10000 nM
[1]
  Ki: 15 nM
